In ChEMBL document CHEMBL4270544, “Design, synthesis and biological evaluation of a novel tubulin inhibitor 7a3 targeting the colchicine binding site” (Eur J Med Chem, 2018):
Active and inactive are the calls of the source. The rule behind the calls is not given here.

Assays:
SK-OV-3 [1] = assay: Induction of apoptosis in human SKOV3 cells assessed as early apoptotic cells at 160 nM after 48 hrs by Annexin-V-FITC/propidium iodide staining based flow cytometry (reference value: 0.97%); assay type: functional
[2] = Cmax in C57 mouse at 50 mg/kg, ip administered as single dose by LC-MS/MS analysis; assay type: ADME, organism-based; design: dose 50 mg/kg, route intraperitoneal; details: in vivo
In short: (§1)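 Male C57 mice, one intraperitoneal dose. Blood drawn from submaxillary vein at 0, 5, 15, 30 min and 1, 2, 4, 8, 12, 24 h. Plasma measured by LC/MS/MS in MRM mode with CA-4 as internal standard. Calibration by weighted linear regression over 0.01–500 ng/mL. Parameters obtained by non-compartmental analysis.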

Mus musculus [3] = assay: Toxicity in Balb/c mouse xenografted with human SKOV3 cells assessed as pathological changes in spleen at 50 mg/kg, ip administered every two days for three times by hematoxylin and eosin staining based assay; assay type: organism-based; details: in vivo
In short: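 Six-week-old Balb/c nude mice received subcutaneous SK-OV-3 cells in the back. At ~200 mm3 tumour size they were randomized to vehicle or drug groups, six per group. Drug was given in 5% (v/v) DMSO/olive oil, intraperitoneally, every two days for three doses. Heart, liver, spleen, lung and kidney were collected and examined by H&E staining.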

[4] = AUC (0 to 24 hrs) in C57 mouse at 50 mg/kg, ip administered as single dose by LC-MS/MS analysis; assay type: ADME, organism-based; design: dose 50 mg/kg, time < 24 hr, route intraperitoneal; details: in vivo; in short: as §1
SK-OV-3 [5] = assay: Inhibition of tubulin assembly in human SKOV3 cells assessed as disorganized microtubule polymerization at 10 to 1000 nM after 24 hrs by DAPI staining based immunofluorescence microscopic method; assay type: functional, cell-based
In short: (§2)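 SK-OV-3 cells exposed to DMSO or 10, 100 or 1000 nM for 24 h. Fixed in methanol, stained with FITC anti-β-tubulin antibody, counterstained with DAPI, and imaged by confocal microscopy.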

[6] = Elimination rate constant in C57 mouse at 50 mg/kg, ip administered as single dose by LC-MS/MS analysis; assay type: ADME, organism-based; details: in vivo; in short: as §1
[7] = Tmax in C57 mouse at 50 mg/kg, ip administered as single dose by LC-MS/MS analysis; assay type: ADME, organism-based; details: in vivo; in short: as §1
SK-OV-3 [8] = assay: Cell cycle arrest in human SKOV3 cells assessed as accumulation at G0/G1 phase at 80 nM after 24 hrs by propidium iodide staining based flow cytometry (reference value: 67.79%); assay type: functional
In short: (§3)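 SK-OV-3 cells exposed to 40, 80 or 160 nM for 24 h, with untreated cells as control. Stained with PI and analysed by flow cytometry for phase distribution. Mean ± SEM of three independent experiments; t-test against control.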

Bos taurus [9] = species on record: Bos taurus; assay: Inhibition of bovine MAP-rich tubulin polymerization at 10 uM measured every 1 min for 30 mins relative to control
In short: (§4)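 Purified tubulin polymerization followed at 37 °C by absorbance at 340 nm, read every 1 min for 30 min. Test concentrations 2.5, 10 and 40 µM. CA-4 at 10 µM served as positive control and DMSO (1%, v/v) as vehicle. Polymerization is expressed relative to the vehicle group.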

SK-OV-3 [10] = assay: Cell cycle arrest in human SKOV3 cells assessed as accumulation at S phase at 80 nM after 24 hrs by propidium iodide staining based flow cytometry (reference value: 18.09%); assay type: functional; in short: as §3
MDA-MB-231 = assay: Antiproliferative activity against human MDA-MB-231 cells after 72 hrs by CCK8 assay; assay type: functional, cell-based; details: MDA-MB-231, 72 h
In short: (§5)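 CCK-8 proliferation assay with CA-4 as positive control. IC50 is the concentration giving 50% inhibition of proliferation. Mean ± SEM from three independent experiments.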

SK-OV-3 [11] = assay: Induction of apoptosis in human SKOV3 cells assessed as early apoptotic cells at 80 nM after 48 hrs by Annexin-V-FITC/propidium iodide staining based flow cytometry (reference value: 0.97%); assay type: functional
SK-OV-3 [12] = assay: Inhibition of tubulin assembly in human SKOV3 cells assessed as abnormal mitotic spindle formation at 10 to 1000 nM after 24 hrs by DAPI staining based immunofluorescence microscopic method; assay type: functional, cell-based; in short: as §2
SK-OV-3 [13] = assay: Cell cycle arrest in human SKOV3 cells assessed as accumulation at S phase at 40 nM after 24 hrs by propidium iodide staining based flow cytometry (reference value: 18.09%); assay type: functional; in short: as §3
Mus musculus [14] = assay: Toxicity in Balb/c mouse xenografted with human SKOV3 cells assessed as body weight loss at 50 mg/kg, ip administered every two days for three times measured during compound dosing; assay type: organism-based; details: in vivo
In short: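 Six-week-old Balb/c nude mice given subcutaneous SK-OV-3 cells in the back. Randomised into three groups at about 200 mm3 tumour size. Dosed 50 mg/kg intraperitoneally in 5% DMSO/olive oil every two days, three times; vehicle group as control. Tumour volume and body weight tracked; six animals per group, mean ± SEM, t-test.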

SK-OV-3 [15] = assay: Induction of apoptosis in human SKOV3 cells assessed as necrotic cells at 80 nM after 48 hrs by Annexin-V-FITC/propidium iodide staining based flow cytometry (reference value: 0.67%); assay type: functional
SK-OV-3 [16] = assay: Antimigratory activity against human SKOV3 cells assessed as wound closure at 80 nM after 24 hrs by microscopy based scratch wound assay (reference value: 79.5 +/- 2.8%); assay type: functional
SK-OV-3 [17] = assay: Induction of apoptosis in human SKOV3 cells assessed as late apoptotic cells at 40 nM after 48 hrs by Annexin-V-FITC/propidium iodide staining based flow cytometry (reference value: 3.93%); assay type: functional
Mus musculus [18] = assay: Toxicity in Balb/c mouse xenografted with human SKOV3 cells assessed as pathological changes in kidney at 50 mg/kg, ip administered every two days for three times by hematoxylin and eosin staining based assay; assay type: organism-based; details: in vivo
In short: (§6)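 In SK-OV-3 xenografted Balb/c nude mice dosed 50 mg/kg intraperitoneally in 5% DMSO/olive oil every two days, three times, organs were collected and examined after H&E staining.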

SK-OV-3 [19] = assay: Cell cycle arrest in human SKOV3 cells assessed as accumulation at G0/G1 phase at 160 nM after 24 hrs by propidium iodide staining based flow cytometry (reference value: 67.79%); assay type: functional; in short: as §3
SK-OV-3 [20] = assay: Antimigratory activity against human SKOV3 cells assessed as number of migrated cells at 50 nM after 24 hrs by crystal violet staining based transwell migration assay (reference value: 49.3 to 50.7); assay type: functional
SK-OV-3 [21] = assay: Antimigratory activity against human SKOV3 cells assessed as wound closure at 160 nM after 24 hrs by microscopy based scratch wound assay (reference value: 79.5 +/- 2.8%); assay type: functional
Mus musculus [22] = assay: Toxicity in Balb/c mouse xenografted with human SKOV3 cells assessed as pathological changes in lung at 50 mg/kg, ip administered every two days for three times by hematoxylin and eosin staining based assay; assay type: organism-based; details: in vivo; in short: as §6
SK-OV-3 [23] = assay: Antiproliferative activity against human SKOV3 cells after 72 hrs by CCK8 assay; assay type: functional, cell-based; details: SK-OV-3, 72 h; in short: as §5
Bos taurus [24] = species on record: Bos taurus; assay: Inhibition of bovine MAP-rich tubulin polymerization measured every 1 min for 30 mins; in short: as §4
SK-OV-3 [25] = assay: Induction of apoptosis in human SKOV3 cells assessed as late apoptotic cells at 160 nM after 48 hrs by Annexin-V-FITC/propidium iodide staining based flow cytometry (reference value: 3.93%); assay type: functional

CCOc1ccc(-c2cn(C)nc2-c2cc(OC)c(OC)c(OC)c2)cc1
Activity (SK-OV-3 [1]): 9.46% | Cmax [2]: 0.882 µg/mL | Activity (Mus musculus [3]): Non-Toxic | AUC(0-t) at 24 h [4]: 1.14 µg·h/mL | inhibition (SK-OV-3 [5]): Active | k el [6]: 0.000117 s⁻¹ | Tmax [7]: 15 min | Activity (SK-OV-3 [8]): 41.2% | inhibition (Bos taurus [9]): 60.4% | Activity (SK-OV-3 [10]): 24.15% | IC50 (MDA-MB-231): 0.031 µM | Activity (SK-OV-3 [11]): 5.05% | inhibition (SK-OV-3 [12]): Active | Activity (SK-OV-3 [13]): 20.99% | Activity (Mus musculus [14]): Non-Toxic | Activity (SK-OV-3 [15]): 2.72% | Activity (SK-OV-3 [16]): 44.3% | Activity (SK-OV-3 [17]): 6.65% | Activity (Mus musculus [18]): Non-Toxic | Activity (SK-OV-3 [19]): 8.05% | Activity (SK-OV-3 [20]): 21.7 | Activity (SK-OV-3 [21]): 32.1% | Activity (Mus musculus [22]): Non-Toxic | IC50 (SK-OV-3 [23]): 0.017 µM | inhibition (Bos taurus [24]): Dose-dependent effect | Activity (SK-OV-3 [25]): 47.36%
